Source: ChEMBL document CHEMBL1146303, “Spirodiketopiperazine-based CCR5 antagonists: Lead optimization from biologically active metabolite” (Bioorg Med Chem Lett, 2007)

What was measured:
[1] = target: T1, C-C chemokine receptor type 5 (Homo sapiens, UniProt P51681); assay: Displacement of [125I]MIP1-alpha from human CCR5 expressed in CHO cells; assay type: cell-based
[2] = target: T1, C-C chemokine receptor type 5; assay: Antagonist activity at human CCR5 expressed in CHO cells assessed as inhibition of MIP-1-alpha-stimulated calcium mobilization; assay type: functional, cell-based
Outline: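 Cells expressing human CCR5 (hCCR5/CHO) were stimulated with MIP-1α, and the rise in intracellular calcium was measured. Potency is reported as an IC50 for inhibition of the calcium response.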

[3] = Bioavailability in rat; assay type: ADME, organism-based; conditions: in vivo
[4] = tested on: Human immunodeficiency virus; assay: Antiviral activity against HIV; assay type: functional, organism-based; conditions: Human immunodeficiency virus 1
[5] = tested on: Human immunodeficiency virus 1; assay: Anti-infective activity against HIV1 BAL in MAGI CCR5+ cells; assay type: functional, organism-based; conditions: Human immunodeficiency virus 1, BAL
[6] = Aqueous solubility at pH 6.8; assay type: physicochemical
Cytochrome P450 3A4 = Cytochrome P450 3A4 (Homo sapiens, UniProt P08684); assay: Inhibition of CYP3A4; assay type: ADME
Chain of Cytochrome P450 3A4 (P08684 whole entry): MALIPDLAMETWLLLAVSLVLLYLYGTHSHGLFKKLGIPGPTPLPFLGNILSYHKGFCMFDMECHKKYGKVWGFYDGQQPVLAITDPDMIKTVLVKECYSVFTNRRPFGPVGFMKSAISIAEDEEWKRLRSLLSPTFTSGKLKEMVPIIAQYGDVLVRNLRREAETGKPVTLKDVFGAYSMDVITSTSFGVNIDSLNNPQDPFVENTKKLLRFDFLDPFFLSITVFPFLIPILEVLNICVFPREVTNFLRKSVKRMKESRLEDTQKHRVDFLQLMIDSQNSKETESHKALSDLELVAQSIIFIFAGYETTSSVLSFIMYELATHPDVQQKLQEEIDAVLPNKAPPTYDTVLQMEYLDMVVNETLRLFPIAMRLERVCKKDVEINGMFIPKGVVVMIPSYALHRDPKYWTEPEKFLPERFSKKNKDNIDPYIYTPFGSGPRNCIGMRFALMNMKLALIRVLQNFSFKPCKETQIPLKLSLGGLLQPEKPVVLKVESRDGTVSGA

T1 sequence (P51681 whole entry): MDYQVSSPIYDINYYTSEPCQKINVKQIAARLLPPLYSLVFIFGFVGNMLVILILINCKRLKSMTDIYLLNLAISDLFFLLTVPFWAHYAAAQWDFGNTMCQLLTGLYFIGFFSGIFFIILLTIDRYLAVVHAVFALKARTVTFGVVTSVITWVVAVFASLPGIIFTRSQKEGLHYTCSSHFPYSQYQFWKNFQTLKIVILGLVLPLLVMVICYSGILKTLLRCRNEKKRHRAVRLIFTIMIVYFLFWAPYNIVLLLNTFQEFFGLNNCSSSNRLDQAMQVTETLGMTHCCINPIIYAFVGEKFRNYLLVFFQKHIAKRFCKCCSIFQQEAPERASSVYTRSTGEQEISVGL

Row | IC50 [1] | IC50 [2] | bioavailability [3] | SMILES | IC50 [4] | IC50 [5] | solubility [6] | IC50 (Cytochrome P450 3A4) | IC90 [4]
1 | 24 nM | 210 nM |  | CCCCN1C(=O)[C@@H]([C@@H](O)C(C)C)NC(=O)C12CCN(Cc1ccc(Oc3ccccc3)cc1)CC2 |  |  |  |  | 
2 | 3.5 nM | 33 nM | < 1% | CCCCN1C(=O)[C@@H]([C@H](O)C(C)C)NC(=O)C12CCN(Cc1ccc(Oc3ccccc3)cc1)CC2.Cl |  |  |  |  | 
3 |  |  | < 1% | CCCCN1C(=O)[C@@H]([C@H](O)C2CCCCC2)NC(=O)C12CCN(Cc1ccc(Oc3ccccc3)cc1)CC2.Cl | 0.6 nM | 6 nM | 2.7 µg/mL |  | 
4 | 68 nM | 400 nM |  | CCCCN1C(=O)[C@H]([C@H](O)C(C)C)NC(=O)C12CCN(Cc1ccc(Oc3ccccc3)cc1)CC2 |  |  |  |  | 
5 | 53 nM | 150 nM |  | CCCCN1C(=O)[C@H]([C@@H](O)C(C)C)NC(=O)C12CCN(Cc1ccc(Oc3ccccc3)cc1)CC2 |  |  |  |  | 
6 | 28 nM | 79 nM |  | CCCCN1C(=O)C(CC(C)(C)O)NC(=O)C12CCN(Cc1ccc(Oc3ccccc3)cc1)CC2 (stereo not drawn) |  |  |  |  | 

The next lines start with the compound.

Row | SMILES | IC50 [1] | IC50 [2] | bioavailability [3] | IC50 [4] | IC50 [5] | solubility [6] | IC50 (Cytochrome P450 3A4) | IC90 [4]
7 | CCCCN1C(=O)C(CC2CCCCC2)NC(=O)C12CCN(Cc1ccc(Oc3ccccc3)cc1)CC2.Cl (stereo not drawn) |  | 28 nM |  | 31 nM | 337 nM | < 0.2 µg/mL | 9300 nM | 
8 | CCCCN1C(=O)[C@@H](CC(C)C)NC(=O)C12CCN(Cc1ccc(Oc3ccccc3)cc1)CC2 | 29 nM | 130 nM |  |  |  |  |  | 
9 | CCCCN1C(=O)C(CC(C)C)NC(=O)C12CCN(Cc1ccc(Oc3ccccc3)cc1)CC2.Cl (stereo not drawn) | 8.3 nM | 94 nM | 1.3% |  |  |  |  | 676 nM
10 | CCCCN1C(=O)[C@H](CC(C)C)NC(=O)C12CCN(Cc1ccc(Oc3ccccc3)cc1)CC2 | 11 nM | 84 nM |  |  |  |  |  | 
